Values after ≈ are worked out from the molar mass of the structure shown.
Experiments:
Assay type in all cases: functional
Haemophilus influenzae = assay: Antibacterial activity against Haemophilus influenzae ATCC 49247 after 16 to 22 hrs by broth dilution method
In short: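 Microdilution trays following the CLSI standard, with two-fold serial dilutions in supplemented broth suited to H. influenzae. DMF stocks at 5 mg/ml. Inoculum prepared from a turbidity-adjusted direct colony suspension to about 5 × 10⁴ CFU/well final. Incubated at 35 °C for 16–22 h. MIC is the lowest concentration giving complete (99%) growth inhibition.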

Streptococcus pneumoniae [1] = assay: Antibacterial activity against erythromycin-susceptible Streptococcus pneumoniae after 16 to 22 hrs by broth microdilution method
In short: (§1)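 Streptococci tested by CLSI broth microdilution in Mueller–Hinton broth with 5% horse serum, using two-fold serial dilutions. Compounds were dissolved in DMF at 5 mg/ml (stock). Inoculum was a turbidity-adjusted direct colony suspension giving about 5 × 10⁴ CFU/well. Trays were held at 35 °C for 16–22 h. MIC is the lowest concentration completely inhibiting growth (99%).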

Enterococcus faecalis = assay: Antibacterial activity against Enterococcus faecalis ATCC 29212 after 16 to 22 hrs by broth dilution method
In short: (§2)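 Broth microdilution per the CLSI approved standard (sixth edition), using two-fold serial dilutions of compound in Mueller–Hinton broth. Stocks at 5 mg/ml in DMF. Inoculum came from a direct colony suspension adjusted by turbidity to about 5 × 10⁴ CFU/well final. Trays were incubated at 35 °C for 16–22 h. MIC is the lowest concentration completely inhibiting growth (99% inhibition).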

Streptococcus pyogenes [2] = assay: Antibacterial activity against inducible macrolide-lincosamide-streptogramin-resistant Streptococcus pyogenes 16 to 22 hrs by broth microdilution method
In short: (§3)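 Two-fold serial dilutions in microdilution trays, following the CLSI dilution standard for aerobic bacteria. Medium was Mueller–Hinton broth with 5% horse serum for streptococci. Stocks were made at 5 mg/ml in DMF. Inoculum came from a direct colony suspension adjusted by turbidity to about 5 × 10⁴ CFU/well final. Incubation was at 35 °C for 16–22 h. MIC is the lowest concentration completely inhibiting growth (99% inhibition).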

Escherichia coli = assay: Antibacterial activity against Escherichia coli ATCC 25922 after 16 to 22 hrs by broth dilution method; in short: as §2
Streptococcus pneumoniae [3] = assay: Antibacterial activity against efflux-mediated macrolide-resistant Streptococcus pneumoniae after 16 to 22 hrs by broth microdilution method; in short: as §3
Streptococcus pyogenes [4] = assay: Antibacterial activity against erythromycin-susceptible Streptococcus pyogenes after 16 to 22 hrs by broth microdilution method; in short: as §1
Staphylococcus aureus = assay: Antibacterial activity against Staphylococcus aureus ATCC 29213 after 16 to 22 hrs by broth microdilution method; in short: as §2
Streptococcus pneumoniae [5] = assay: Antibacterial activity against constitutive macrolide-lincosamide-streptogramin-resistant Streptococcus pneumoniae after 16 to 22 hrs by broth microdilution method; in short: as §3
Streptococcus pyogenes [6] = assay: Antibacterial activity against efflux-mediated macrolide-resistance Streptococcus pyogenes after 16 to 22 hrs by broth microdilution method; in short: as §3
Moraxella catarrhalis = assay: Antibacterial activity against Moraxella catarrhalis ATCC 23246 after 16 to 22 hrs by broth dilution method; in short: as §2

| SMILES | MIC (Haemophilus influenzae) [mg/L] | MIC (Streptococcus pneumoniae [1]) [mg/L] | MIC (Enterococcus faecalis) [mg/L] | MIC (Streptococcus pyogenes [2]) [mg/L] | MIC (Escherichia coli) [mg/L] | MIC (Streptococcus pneumoniae [3]) [mg/L] | MIC (Streptococcus pyogenes [4]) [mg/L] | MIC (Staphylococcus aureus) [mg/L] | MIC (Streptococcus pneumoniae [5]) [mg/L] | MIC (Streptococcus pyogenes [6]) [mg/L] | MIC (Moraxella catarrhalis) [mg/L] |
| --- | --- | --- | --- | --- | --- | --- | --- | --- | --- | --- | --- |
| CC[C@H]1OC(=O)[C@H](C)[C@@H](O[C@H]2C[C@@](C)(OC)[C@@H](O)[C@H](C)O2)[C@H](C)[C@@H](O[C@@H]2O[C@H](C)C[C@H](N(C)C)[C@H]2O)[C@](C)(O)C[C@@H](C)CN(CCCNC(=S)NCc2ccccc2)[C@H](C)[C@@H](O)[C@]1(C)O | 2 (≈ 2.12 µM) | ≤ 0.125 | 8 (≈ 8.5 µM) | 4 (≈ 4.25 µM) | 16 (≈ 17 µM) | 8 (≈ 8.5 µM) | ≤ 0.125 | 0.5 (≈ 0.531 µM) | 64 (≈ 68 µM) | 4 (≈ 4.25 µM) | 1 (≈ 1.06 µM) |
| CC[C@H]1OC(=O)[C@H](C)[C@@H](O[C@H]2C[C@@](C)(OC)[C@@H](O)[C@H](C)O2)[C@H](C)[C@@H](O[C@@H]2O[C@H](C)C[C@H](N(C)C)[C@H]2O)[C@](C)(O)C[C@@H](C)CN(CCCN(CCC#N)C(=O)NCc2ccccc2)[C@H](C)[C@@H](O)[C@]1(C)O | 4 (≈ 4.09 µM) | ≤ 0.125 | 32 (≈ 32.7 µM) | 16 (≈ 16.4 µM) | 8 (≈ 8.18 µM) | 16 (≈ 16.4 µM) | ≤ 0.125 | 2 (≈ 2.04 µM) | 64 (≈ 65.4 µM) | 8 (≈ 8.18 µM) | 0.5 (≈ 0.511 µM) |
| CC[C@H]1OC(=O)[C@H](C)[C@@H](O[C@H]2C[C@@](C)(OC)[C@@H](O)[C@H](C)O2)[C@H](C)[C@@H](O[C@@H]2O[C@H](C)C[C@H](N(C)C)[C@H]2O)[C@](C)(O)C[C@@H](C)CN(C)[C@H](C)[C@@H](O)[C@]1(C)O [AZITHROMYCIN] | 1 (≈ 1.34 µM) | ≤ 0.125 | 8 (≈ 10.7 µM) | 8 (≈ 10.7 µM) | 2 (≈ 2.67 µM) | 8 (≈ 10.7 µM) | ≤ 0.125 | 0.5 (≈ 0.668 µM) | 64 (≈ 85.4 µM) | 4 (≈ 5.34 µM) | ≤ 0.125 |
| CC[C@H]1OC(=O)[C@H](C)[C@@H](O[C@H]2C[C@@](C)(OC)[C@@H](O)[C@H](C)O2)[C@H](C)[C@@H](O[C@@H]2O[C@H](C)C[C@H](N(C)C)[C@H]2O)[C@](C)(O)C[C@@H](C)CN(CCCN(CCC#N)C(=O)NCCc2ccccc2)[C@H](C)[C@@H](O)[C@]1(C)O | 32 (≈ 32.2 µM) | ≤ 0.125 | 64 (≈ 64.5 µM) | 32 (≈ 32.2 µM) | > 64 | 64 (≈ 64.5 µM) | ≤ 0.125 | 4 (≈ 4.03 µM) | > 64 | 64 (≈ 64.5 µM) | 16 (≈ 16.1 µM) |
| CC[C@H]1OC(=O)[C@H](C)[C@@H](O[C@H]2C[C@@](C)(OC)[C@@H](O)[C@H](C)O2)[C@H](C)[C@@H](O[C@@H]2O[C@H](C)C[C@H](N(C)C)[C@H]2O)[C@](C)(O)C[C@@H](C)CN(CCCN(CCC#N)C(=S)NCc2ccccc2)[C@H](C)[C@@H](O)[C@]1(C)O | 4 (≈ 4.02 µM) | ≤ 0.125 | 32 (≈ 32.2 µM) | 16 (≈ 16.1 µM) | 16 (≈ 16.1 µM) | 16 (≈ 16.1 µM) | ≤ 0.125 | 1 (≈ 1.01 µM) | 64 (≈ 64.4 µM) | 8 (≈ 8.05 µM) | 1 (≈ 1.01 µM) |
| CC[C@H]1OC(=O)[C@H](C)[C@@H](O[C@H]2C[C@@](C)(OC)[C@@H](O)[C@H](C)O2)[C@H](C)[C@@H](O[C@@H]2O[C@H](C)C[C@H](N(C)C)[C@H]2O)[C@](C)(O)C[C@@H](C)CN(CCCNC(=O)NCCc2ccccc2)[C@H](C)[C@@H](O)[C@]1(C)O | 16 (≈ 17 µM) | ≤ 0.125 | 16 (≈ 17 µM) | 8 (≈ 8.52 µM) | 16 (≈ 17 µM) | 32 (≈ 34.1 µM) | ≤ 0.125 | 1 (≈ 1.06 µM) | > 64 | 32 (≈ 34.1 µM) | 2 (≈ 2.13 µM) |
| CC[C@H]1OC(=O)[C@H](C)[C@@H](O[C@H]2C[C@@](C)(OC)[C@@H](O)[C@H](C)O2)[C@H](C)[C@@H](O[C@@H]2O[C@H](C)C[C@H](N(C)C)[C@H]2O)[C@](C)(O)C[C@@H](C)CN(CCCN(CCC#N)C(=S)NCCc2ccccc2)[C@H](C)[C@@H](O)[C@]1(C)O | 4 (≈ 3.97 µM) | ≤ 0.125 | 32 (≈ 31.7 µM) | 8 (≈ 7.93 µM) | 16 (≈ 15.9 µM) | 32 (≈ 31.7 µM) | ≤ 0.125 | 1 (≈ 0.992 µM) | 64 (≈ 63.5 µM) | 16 (≈ 15.9 µM) | 2 (≈ 1.98 µM) |
| CC[C@H]1OC(=O)[C@H](C)[C@@H](O[C@H]2C[C@@](C)(OC)[C@@H](O)[C@H](C)O2)[C@H](C)[C@@H](O[C@@H]2O[C@H](C)C[C@H](N(C)C)[C@H]2O)[C@](C)(O)C[C@@H](C)CN(CCCN(CCC#N)C(=S)Nc2cccc3ccccc23)[C@H](C)[C@@H](O)[C@]1(C)O | 8 (≈ 7.76 µM) | ≤ 0.125 | 32 (≈ 31.1 µM) | 32 (≈ 31.1 µM) | 8 (≈ 7.76 µM) | 16 (≈ 15.5 µM) | ≤ 0.125 | 4 (≈ 3.88 µM) | 64 (≈ 62.1 µM) | 32 (≈ 31.1 µM) | 4 (≈ 3.88 µM) |
| CC[C@H]1OC(=O)[C@H](C)[C@@H](O[C@H]2C[C@@](C)(OC)[C@@H](O)[C@H](C)O2)[C@H](C)[C@@H](O[C@@H]2O[C@H](C)C[C@H](N(C)C)[C@H]2O)[C@](C)(O)C[C@@H](C)CN(CCCNC(=O)NC(C)C)[C@H](C)[C@@H](O)[C@]1(C)O | 16 (≈ 18.2 µM) | ≤ 0.125 | 32 (≈ 36.5 µM) | 8 (≈ 9.12 µM) | 16 (≈ 18.2 µM) | 32 (≈ 36.5 µM) | ≤ 0.125 | 2 (≈ 2.28 µM) | > 64 | 32 (≈ 36.5 µM) | 1 (≈ 1.14 µM) |
| CC[C@H]1OC(=O)[C@H](C)[C@@H](O[C@H]2C[C@@](C)(OC)[C@@H](O)[C@H](C)O2)[C@H](C)[C@@H](O[C@@H]2O[C@H](C)C[C@H](N(C)C)[C@H]2O)[C@](C)(O)C[C@@H](C)CN(CCCN(CCC#N)C(=S)Nc2ccccc2)[C@H](C)[C@@H](O)[C@]1(C)O | 16 (≈ 16.3 µM) | ≤ 0.125 | > 64 | 32 (≈ 32.6 µM) | > 64 | 32 (≈ 32.6 µM) | ≤ 0.125 | 2 (≈ 2.04 µM) | > 64 | 32 (≈ 32.6 µM) | 4 (≈ 4.08 µM) |
| CC[C@H]1OC(=O)[C@H](C)[C@@H](O[C@H]2C[C@@](C)(OC)[C@@H](O)[C@H](C)O2)[C@H](C)[C@@H](O[C@@H]2O[C@H](C)C[C@H](N(C)C)[C@H]2O)[C@](C)(O)C[C@@H](C)CN(CCCN(CCC#N)C(=O)Nc2ccc3ccccc3c2)[C@H](C)[C@@H](O)[C@]1(C)O | 2 (≈ 1.97 µM) | ≤ 0.125 | 16 (≈ 15.8 µM) | 16 (≈ 15.8 µM) | 32 (≈ 31.5 µM) | 16 (≈ 15.8 µM) | ≤ 0.125 | 1 (≈ 0.986 µM) | 32 (≈ 31.5 µM) | 8 (≈ 7.89 µM) | 1 (≈ 0.986 µM) |
| CC[C@H]1OC(=O)[C@H](C)[C@@H](O[C@H]2C[C@@](C)(OC)[C@@H](O)[C@H](C)O2)[C@H](C)[C@@H](O[C@@H]2O[C@H](C)C[C@H](N(C)C)[C@H]2O)[C@](C)(O)C[C@@H](C)CN(CCCNC(=S)NCCc2ccccc2)[C@H](C)[C@@H](O)[C@]1(C)O | 2 (≈ 2.09 µM) | ≤ 0.125 | 16 (≈ 16.7 µM) | 4 (≈ 4.19 µM) | 32 (≈ 33.5 µM) | 8 (≈ 8.37 µM) | ≤ 0.125 | 1 (≈ 1.05 µM) | > 64 | 4 (≈ 4.19 µM) | 1 (≈ 1.05 µM) |

— ChEMBL document CHEMBL1153576, “Novel ureas and thioureas of 15-membered azalides with antibacterial activity against key respiratory pathogens” (Eur J Med Chem, 2009)
